Screening results (PubChem BioAssay)
Only some compounds are listed: those with a hit (about 3.7% of all), similar ones and a draw of the others.
hERG protect: hERG rescue from dofetilide block, primary screen, cell-based, CHO-hERG, FluxOR thallium flux, dofetilide IC70 | dofetilide IC70 present | activation (rescue from dofetilide block), less the hit threshold, % at 10 µM | 310,000 tested, 0.51% active;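 active = activation above the mean of controls blocked by dofetilide plus 5 SD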;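 note: thallium influx through hERG after potassium depolarization seen as dye fluorescence rise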
KCNK3 inh: human KCNK3 channel inhibitors, primary screen, CHO cells, FluxOR thallium flux, B-score; Potassium channel subfamily K member 3 (Homo sapiens), O14649; B-score at 10 µM; FluxOR fluorescence; stronger effect = lower value; 340,000 tested, 0.84% active; AID 602410, 2012;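 active = B-score under library mean minus 4 SD, starting fluorescence ratio at most library mean plus 5 SD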;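 note: more negative B-score means stronger inhibition of thallium flux through KCNK3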
KCNK9 inh: KCNK9 potassium channel inhibitors, primary screen, HEK293 cells, thallium flux. Potassium channel subfamily K member 9 (Homo sapiens), Q9NPC2. AID 488922, 2010. 310,000 tested, 1.2% active. FluxOR thallium flux fluorescence; stronger effect = lower value. B-score at 10 µM;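 active = ratio B-score over 3 SD below the library mean, with starting fluorescence within 5 SD of its mean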;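 note: negative B-score means less thallium flux so channel inhibition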
Kir21 block: inhibitors of mouse Kir2.1 inward-rectifier potassium channel. Inward rectifier potassium channel 2 (Mus musculus), P35561. HEK293-Kir2.1, FluxOR thallium flux fluorescence; stronger effect = lower value. B-score at 10 µM. 310,000 tested, 0.85% active. AID 1672, 2009;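 active = fluorescence ratio B-score at or below minus 3 SD of library scores, with starting-brightness B-score within 2 SD, cut at about -4.2 in these data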;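 note: channel flux triggered by added potassium and thallium sulfate stimulus; B-score of peak minus minimum fluorescence over baseline after thallium stimulus; more negative B-score means stronger Kir2.1 block with less thallium influx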
KCNQ1 block: inhibitors of human KCNQ1 channel, primary screen, cell-based, thallium flux, high-throughput; CHO-K1 KCNQ1, FluxOR thallium flux fluorescence; stronger effect = higher value; Potassium voltage-gated channel subfamily KQT member 1 (Homo sapiens), P51787; 310,000 tested, 1.3% active; B-score at 10 µM;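 active = compounds whose thallium flux B-score, printed positive for inhibition, exceeds three library SD while starting fluorescence stays within three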;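 note: channel opened by potassium depolarization with thallium stimulus after 20 min compound exposure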
Target sequence (P51787 whole entry, looked up): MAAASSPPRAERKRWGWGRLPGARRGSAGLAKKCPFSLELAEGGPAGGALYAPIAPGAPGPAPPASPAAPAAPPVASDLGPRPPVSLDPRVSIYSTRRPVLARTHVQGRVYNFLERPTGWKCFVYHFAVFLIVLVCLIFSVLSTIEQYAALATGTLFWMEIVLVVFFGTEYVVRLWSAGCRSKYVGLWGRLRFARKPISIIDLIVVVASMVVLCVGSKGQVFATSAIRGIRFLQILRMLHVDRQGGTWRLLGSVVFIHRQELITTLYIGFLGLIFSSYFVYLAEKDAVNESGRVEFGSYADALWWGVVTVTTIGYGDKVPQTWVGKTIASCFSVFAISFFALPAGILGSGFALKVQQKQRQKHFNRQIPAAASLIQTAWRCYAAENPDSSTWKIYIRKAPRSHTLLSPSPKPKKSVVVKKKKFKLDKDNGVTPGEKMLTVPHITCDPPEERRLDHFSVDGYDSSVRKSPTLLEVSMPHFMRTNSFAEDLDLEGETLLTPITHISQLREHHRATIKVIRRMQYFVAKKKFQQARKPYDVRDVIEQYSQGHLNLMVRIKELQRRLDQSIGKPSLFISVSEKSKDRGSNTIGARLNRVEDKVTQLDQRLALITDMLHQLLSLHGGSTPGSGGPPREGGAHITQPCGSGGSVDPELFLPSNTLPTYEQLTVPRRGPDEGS
KCNQ1 pot: potentiators or activators of KCNQ1 channel, primary screen, cell-based, thallium flux, high-throughput | Potassium voltage-gated channel subfamily KQT member 1 (Homo sapiens), P51787 | CHO-K1 KCNQ1, thallium flux FluxOR fluorescence; stronger effect = higher value | B-score at 10 µM | 310,000 tested, 0.35% active | AID 2648, 2010;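 active = fluorescence ratio B-score, a plate-corrected score, at least three library SD, with initial intensity B-score within 5 SD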
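Schedule – 37 °C overnight plating, 90-min dark dye load, 20-min compound pretreatment · System – stable KCNQ1 CHO-K1 line · Probe or stimulus – thallium- and potassium-containing depolarizing buffer · Measured by – kinetic FluxOR fluorescence, 10 s baseline plus 110 s post-stimulus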
KCNQ1 inh valid: KCNQ1 potassium channel inhibitors, confirmation, cell-based, Tl flux, duplicate | 1,600 tested, 93% active | KCNQ1 cell line, FluxOR thallium flux fluorescence | inhibition, % at 10 µM | AID 588353, 2011 | shares compounds with KCNQ1 block;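 active = primary screen active, with duplicate mean exceeding buffer control mean plus 3 SD of buffer wells, cut at about 28% in these data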;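 note: 0% = buffer control ratio and 100% = XE991 inhibitor control ratio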
CHO Tl flux: thallium flux effects in parental CHO cells, counter-screen for KCNQ1 inhibitor project, cell-based, Tl flux. shares compounds with KCNQ1 block. parental CHO-K1, FluxOR thallium flux fluorescence ratio; stronger effect = lower value; zero means no signal rise above baseline. fluorescence ratio (Tl flux) at 10 µM. 1,600 tested, 21% active. AID 588366, 2011;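 active = mean of duplicate thallium-flux fluorescence ratios in parental host cells more than 5 SD below the buffer control mean, cut at about 0.38 in these data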;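 note: ratio is peak minus minimum fluorescence divided by baseline fluorescence; actives read low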
KCNQ1 APC inh: KCNQ1 channel inhibitors, confirmation, orthogonal assay, cell-based, automated electrophysiology; shares compounds with KCNQ1 block; 490 tested, 20% active; AID 624120, 2012; calls only at 10 µM; KCNQ1-CHO cells, automated patch clamp current;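 active = KCNQ1 current drop exceeding 3 SD of negative control wells, seen in both duplicate runs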;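 note: steady state current during a 2 s step from -80 to +40 mV; negative values mean current inhibition and positive values mean potentiation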
KCNQ2 spec: KCNQ2 channel inhibition, selectivity assay for KCNQ1 inhibitor project, cell-based; inhibition, % at 10 µM; shares compounds with KCNQ1 block; 1,600 tested, 71% active; KCNQ2 cells, FluxOR thallium flux fluorescence;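 active = mean percent inhibition of the KCNQ2 thallium signal more than 5 SD above the buffer-only control wells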;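 note: KCNQ2 expressed in CHO cells; 0% = buffer control wells and 100% = XE-991 inhibitor control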
KCNQ1-KCNE1 inh: KCNQ1/KCNE1 channel inhibition, selectivity assay for KCNQ1 inhibitor project, CHO-K1 cells, thallium flux, FluxOR. shares compounds with KCNQ1 block. FluxOR thallium flux fluorescence. inhibition, % at 10 µM. 1,600 tested, 77% active. AID 652147, 2013;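 active = mean percent inhibition of duplicate wells above the buffer-only control mean plus 3 SD of those controls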;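 note: 0% = buffer only wells and 100% = XE-991 inhibitor control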
* marks the source's active call; other numbers are inactive results; i = inactive; nt = no result given; + = active, no number.

SMILES	hERG protect	KCNK3 inh	KCNK9 inh	Kir21 block	KCNQ1 block	KCNQ1 pot	KCNQ1 inh valid	CHO Tl flux	KCNQ2 spec	KCNQ1-KCNE1 inh	others
Cc1ccc2c(CC(=O)N3CCN(S(=O)(=O)c4ccccc4)CC3)coc2c1	nt	i	nt	nt	nt	nt	nt	nt	nt	nt
Cc1ccc(S(=O)(=O)N2CCN(c3ncnc4scc(-c5ccc(F)cc5)c34)CC2)cc1	-17.8	i	i	-0.67	8*	i	71.5*	0.469	81.0%*	i
O=C(CN1C(=O)/C(=C\c2cccc(Cl)c2)Sc2ccccc21)NCCCN1CCOCC1	-13.3	i	i	-0.5	i	i	nt	nt	nt	nt
Cc1ccccc1S(=O)(=O)Nc1nc2ccccc2nc1N1CCc2ccccc2C1	-17.7	i	i	-0.63	7*	i	84.5*	0.389	92.3%*	121.5%*
CCCc1cc(C(=O)Nc2ccc(C(=O)c3ccc(C)cc3)cc2)n(C)n1	-29.9	i	i	0.23	11*	i	170.0*	0.36*	139.7%*	+
O=C(NNC(=O)c1csc(N2CCOCC2)n1)c1cccnc1	-14.2	i	i	-0.77	i	i	nt	nt	nt	nt
CC(C)(C)OC(=O)N1CCC(CC2CC(c3ccccc3)=NO2)(C(=O)O)CC1 (stereo not drawn)	-4.0	i	i	-0.06	i	i	nt	nt	nt	nt
Clc1ccc(-c2cc3ccccc3[nH]2)cc1	-16.6	i	i	0.87	6*	i	124.0*	0.547	i	97.5%*
CCOC(=O)c1cn[nH]c1NC(=S)Nc1ccc(Cl)cc1	-12.9	i	i	-0.3	13*	i	77.5*	0.551	75.7%*	54.0%*
O=C(COC(=O)/C=C/c1cccs1)Nc1ccc2ccccc2c1	-11.5	i	i	0.02	i	i	nt	nt	nt	nt
COc1ccc(O)c(C(=O)CC(=O)c2ccccc2)c1	-0.2	nt	i	1.33	i	i	nt	nt	nt	nt
O=C(N/N=C/c1ccccc1)c1ccc(OCc2ccccc2)cc1	-17.5	i	i	1.43	i	i	nt	nt	nt	nt
CC(=O)NC(c1ccc2ccccc2c1)c1ccc2cccnc2c1O (stereo not drawn)	-2.6	i	i	-1.44	i	i	nt	nt	nt	nt
Cc1nc(NC(=O)c2ccccc2)sc1-c1csc(NCc2ccccc2)n1	-18.8	i	i	-0.31	i	i	nt	nt	nt	nt
Cc1nn(-c2ccccc2)c2c1C(c1ccc(F)cc1F)C(C#N)=C(N)O2 (stereo not drawn)	-5.6	i	i	-0.45	7*	i	45.0*	0.506	i	52.5%*
CC(C)CC(=O)N1CCN(S(C)(=O)=O)CC1	-2.2	i	i	0.62	i	i	nt	nt	nt	nt
Cc1cccc(Cn2cc(/C=C/[N+](=O)[O-])c3ccccc32)c1	-21.0	i	i	-2.55	i	i	nt	nt	nt	nt
CCOC(=O)c1c(-c2ccc(OC)c(OC)c2)csc1NC(=O)C1CCCO1 (stereo not drawn)	-28.5	i	i	-2.94	i	i	nt	nt	nt	nt
COc1ccc(C2c3ccsc3CCN2C(=O)C(C)(C)C)cc1 (stereo not drawn)	-14.4	i	i	0.18	8*	i	116.5*	0.374*	82.0%*	152.0%*
CCC(C)n1c(NC(=O)c2ccccc2)c(C#N)c2nc3ccccc3nc21 (stereo not drawn)	-15.3	i	i	-0.16	8*	i	82.0*	0.439	63.7%*	i
COc1ccc(-c2csc3ncnc(N4CCN(S(=O)(=O)c5cccs5)CC4)c23)cc1	-20.6	i	i	0.14	8*	i	84.0*	0.427	100.0%*	76.0%*
Cc1ccc(S(=O)(=O)NC(C)C(c2cccs2)N2CCN(c3ccccc3)CC2)cc1 (stereo not drawn)	-5.3	i	i	0.36	7*	i	67.5*	0.446	88.7%*	92.0%*
CCOC(=O)C(Cc1ccccc1)NC(C)=O (stereo not drawn)	-2.5	i	i	2.07	i	i	nt	nt	nt	nt
COc1cccc(Nc2nc(NCC3CCCO3)c3ccccc3n2)c1 (stereo not drawn)	-29.7	i	i	-13.4*	6*	i	81.5*	0.456	105.0%*	152.5%*
COc1ccc(Br)cc1/C=C/C(=O)Nc1ccc2ccccc2c1	-10.5	i	i	0.24	i	i	nt	nt	nt	nt
CCOc1ccc2noc3c2c1C(=O)c1ccccc1-3	-47.7	i	i	-13.5	32*	i	+	0.018*	i	i
CCN1CCN(CCNC(=O)c2ccc(/C=C3/Sc4ccccc4N(Cc4cccc(Cl)c4)C3=O)cc2)CC1	-32.8	i	i	-5.14*	14*	i	80.0*	0.336*	97.3%*	145.0%*
O=C(Nc1ccc(Br)cc1)c1ccc(F)c(S(=O)(=O)NCc2cccs2)c1	-18.0	i	i	-0.16	7*	i	140.5*	0.519	92.3%*	130.0%*
Cc1ccc(Cl)cc1N(CC(=O)Nc1cccc(N(C)S(C)(=O)=O)c1)S(C)(=O)=O	-18.5	i	i	-1.65	i	i	nt	nt	nt	nt
